# An excerpt weighted towards active compounds, which were near 2.4% of everything screened.
# S1P4 antagonist – blocks the human S1P4 receptor. O95977. S1P4-expressing cells, antagonist mode, reporter read-out. inhibition, % at 4.98 µM. 0.26% of 220,000 active. AID 1510; in the data active = inhibition above about 29%
# NPY Y2 blocker – blocks the human neuropeptide Y Y2 receptor; NPY-Y2 expressing cells, antagonist mode; inhibition, % at 2.7 µM; 0.99% of 140,000 active
# Target sequence (P49146 whole entry, looked up): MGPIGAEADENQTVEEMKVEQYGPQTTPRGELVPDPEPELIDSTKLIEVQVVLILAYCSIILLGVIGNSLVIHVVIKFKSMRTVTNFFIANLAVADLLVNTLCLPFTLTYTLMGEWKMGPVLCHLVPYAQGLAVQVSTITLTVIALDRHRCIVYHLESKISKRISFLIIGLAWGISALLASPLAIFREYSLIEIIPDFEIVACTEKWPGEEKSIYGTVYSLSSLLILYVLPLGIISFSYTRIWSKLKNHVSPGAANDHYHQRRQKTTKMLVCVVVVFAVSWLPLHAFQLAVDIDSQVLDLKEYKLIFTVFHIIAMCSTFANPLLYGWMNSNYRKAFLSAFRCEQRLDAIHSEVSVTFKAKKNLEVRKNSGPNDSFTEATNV
# NPY-Y1 PAM-ag – potentiators or agonists of human neuropeptide Y receptor Y1; activation, % at 3.6 µM; NPY-Y1 expressing cells, potentiator/agonist activation; P25929; 0.37% of 220,000 active; in the data active = activation above about 33%, passing the limit was not always enough;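 note: cells stimulated with NPY at EC10 then isoproterenol at EC100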
# NPY-Y1 antag – NPY-Y1 (human) receptor antagonism; P25929; HEK293-CNG Y1 cells, membrane potential fluorescence; NPY at EC95, then isoproterenol; inhibition, % at 3.6 µM; 1% of 200,000 active; AID 1040;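 active = inhibition above the campaign mean inhibition of all tested compounds plus 3 SD, cut at about 20% in these data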
#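 Material: HEK293 Y1/CNG channel cell line; also added: NPY (25 nM), isoproterenol (1 µM), Ro 20-1724 (25 µM); doses: one concentration, 3.6 µM, in 0.4% DMSO; schedule: compound incubation 1 h at room temperature, readout 45 min post-stimulation; technique: membrane potential fluorescence; measure: fluorescence ratio normalized to % inhibition between controls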
# NPY2 pot ag – potentiates or activates human NPY-Y2 receptor; P49146; cells expressing NPY-Y2, potentiator/agonist read-out; activation, % at 3.6 µM; 0.45% of 220,000 active; in the data active = activation above about 27%;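 note: cells stimulated with NPY near EC25 plus isoproterenol at EC100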
# S1P4 agonist – agonists of human S1P4 receptor; 0.35% of 220,000 active; S1P4-expressing cell line, agonist reporter assay; activation, % at 4.98 µM; AID 1509; O95977; in the data active = activation above about 11%
# NPY1 antag ctr – antagonizes human NPY-Y1, counter-screen to NPY-Y2 antagonists; shares compounds with NPY Y2 blocker; cell-based NPY-Y1 antagonism counterscreen; inhibition, % at 3.6 µM; 19% of 710 active; AID 1256; in the data active = inhibition above about 20%;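 note: cells challenged with NPY then isoproterenol with cAMP sensed through a CNG channel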
# NPY-Y2 ant conf – confirmation of human neuropeptide Y receptor Y2 antagonists; HEK293 NPY-Y2 CNG channel, membrane potential fluorescence; 32% of 710 active; shares compounds with NPY Y2 blocker; inhibition, % at 2.8 µM;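 active = mean inhibition of triplicate wells above the hit cutoff set in the primary screen, cut at about 17% in these data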
# NPY1 antag conf – confirmation of human neuropeptide Y receptor Y1 antagonists | shares compounds with NPY-Y1 antag | AID 1254 | 21% of 1,200 active | HEK293-CNG NPY-Y1, membrane potential fluorescence, cAMP; NPY challenge against isoproterenol-raised cAMP | inhibition, % at 3.6 µM; in the data active = inhibition above about 20%
# NPY2 antag ctr – antagonizes human NPY-Y2, counter-screen to NPY-Y1 antagonists. shares compounds with NPY-Y1 antag. inhibition, % at 3.6 µM. 28% of 1,200 active. HEK293 NPY-Y2 CNG membrane potential fluorescence, antagonism; cells given NPY, then isoproterenol. AID 1255
# NPY-Y2 pot conf – human NPY-Y2 potentiation or agonism, confirmation | shares compounds with NPY2 pot ag | cell-based NPY-Y2 potentiator/agonist assay | activation, % at 3.6 µM | 20% of 450 active | AID 1539; in the data active = activation above about 33%
# NPY-Y1 counter – potentiates or activates NPY-Y1, counter-screen for NPY-Y2 hits; activation, % at 3.6 µM; 20% of 450 active; shares compounds with NPY2 pot ag; AID 1651; Y1 HEK293-CNG cells, membrane potential fluorescence; in the data active = activation above about 45%;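 note: cells stimulated with submaximal NPY then isoproterenol with phosphodiesterase inhibitor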
# NPY-Y1 ag 2 – human NPY-Y1 agonism as NPY-Y2 potentiator counter-screen. activation, % at 3.6 µM. shares compounds with NPY2 pot ag. HEK293 Y1-CNGC, membrane potential fluorescence. AID 1702. 37% of 450 active;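 active = activation above the mean of DMSO-only control wells plus 3 SD, cut at about 18% in these data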;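 note: cells stimulated with 1 µM isoproterenol plus the PDE inhibitor Ro 20-1724; Y1 agonists lower the membrane potential dye signal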
# CNGC inhibitor – blocks CNG channel activity, counter-screen for NPY-Y2 potentiators | HEK293-CNG parental, isoproterenol cAMP, membrane potential fluorescence | AID 1703 | inhibition, % at 3.6 µM | 32% of 450 active | shares compounds with NPY2 pot ag;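 active = inhibition above the control-well mean plus 3 SD of those wells, cut at about 22% in these data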
# NPY-Y2 ag 2 – counter-screen for NPY-Y2 potentiators: agonists of human NPY-Y2; shares compounds with NPY2 pot ag; AID 1710; HEK293 Y2/CNGC cells, membrane potential fluorescence, agonist mode; 56% of 450 active; activation, % at 3.6 µM;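 active = activation above the mean of solvent-only control wells plus 3 SD, cut at about 10% in these data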;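 note: cells stimulated by isoproterenol with no NPY added so direct agonism is tested; agonism lowers probe fluorescence through less cAMP and CNG channel opening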
# Numbers stand for hits; n = inactive; x = no result given. Cut-off read from the data, not from the text of the source, unless noted: active = inhibition above about 17%; inactive = the rest.
SMILES,S1P4 antagonist,NPY Y2 blocker,NPY-Y1 PAM-ag,NPY-Y1 antag,NPY2 pot ag,S1P4 agonist,NPY1 antag conf,NPY2 antag ctr,others
N#Cc1cc2c(nc1SCC(=O)Nc1cc(Cl)cc(Cl)c1)C1CCN2CC1,n,n,n,n,n,n,x,x,
CCOc1cccc(C2NCc3ccccc3-n3cccc32)c1O (configuration not stated),n,n,n,n,n,n,x,x,
COc1cc(C)c(-c2nc(CN3C[C@@H]4C[C@@H](C3)c3cccc(=O)n3C4)c(C)o2)cc1C,n,x,n,n,n,n,x,x,
CN(CC1COc2ccccc2O1)c1nc(-c2cccnc2)nc2ccccc12 (configuration not stated),n,n,n,22,n,n,n,n,
COc1cccc(NP(=O)(Oc2ccccc2)Oc2ccccc2)c1,n,n,n,22,n,n,n,n,
CN1CCC(N(C)c2nc(-c3ccc([N+](=O)[O-])cc3)nc3ccccc23)CC1,n,n,n,n,n,n,x,x,
CN(C)C(Cc1ccccc1)C(=O)c1ccc(-c2ccccc2)cc1 (configuration not stated),n,n,n,27,n,n,n,n,
N#Cc1ccccc1Cn1cc(C(=O)c2ccco2)c2ccccc21,n,17,n,n,n,n,x,x,NPY1 antag ctr=n;NPY-Y2 ant conf=n
CCC1CCCCN1CC(=O)c1ccc(OC(F)F)cc1 (configuration not stated),n,n,n,n,n,n,x,x,
CCOc1cc(C2NCc3ccccc3-n3cccc32)ccc1O (configuration not stated),n,n,n,22,n,n,n,n,
COc1ccc2ccc(O)c(CN3CC=C(c4ccccc4)CC3)c2c1,n,x,n,23,n,n,n,24,
COP(=O)(OC)C(Nc1ccccn1)c1ccccc1 (configuration not stated),n,n,n,n,n,n,x,x,
O=P(Oc1ccccc1)(Oc1ccccc1)C(Nc1ccccc1)c1ccccc1 (configuration not stated),n,28,n,n,n,n,x,x,NPY1 antag ctr=27;NPY-Y2 ant conf=20
CN1C(=O)c2ccccc2NC(=O)[C@]12O[C@@H]2c1ccccc1,n,x,n,n,n,n,x,x,
NCCCC(=O)OC1N=C(c2ccccc2Cl)c2cc(Br)ccc2NC1=O (configuration not stated),n,x,n,n,n,n,x,x,
Cc1ccccc1C(O)(Cc1ccccc1)C1CN2CCC1CC2 (configuration not stated),n,n,n,21,n,n,n,n,
O=C(c1ccco1)c1cn(Cc2ccccc2)c2ccccc12,n,n,n,n,n,n,x,x,
CN1CCc2c(C#N)c(Cl)nc(Cl)c2C1,n,n,n,n,n,n,x,x,
Cc1ccsc1C(=O)C1CCCN(Cc2ccccc2O)C1 (configuration not stated),n,x,n,n,n,n,x,x,
O=[N+]([O-])c1cc([As](=O)(O)c2ccc(O)c([N+](=O)[O-])c2)ccc1O,n,x,n,x,n,n,x,x,
CN(C)c1ccc(-[n+]2c(-c3ccccc3)cc(-c3ccccc3)cc2-c2ccccc2)cc1,n,x,n,50,51,n,35,18,NPY-Y2 pot conf=n;NPY-Y1 counter=n;NPY-Y1 ag 2=n;CNGC inhibitor=n;NPY-Y2 ag 2=12
COc1ccc2c(CN3CC=C(c4ccccc4)CC3)cc(=O)oc2c1,n,x,n,n,n,n,x,x,
CC1CCC(C(C)C)C(OC(=O)COC(=O)c2ccccc2N)C1 (configuration not stated),n,18,n,n,n,n,x,x,NPY1 antag ctr=n;NPY-Y2 ant conf=n
CCOC(=O)C1(CCc2ccccc2)CCN(C2CCSCC2)CC1,n,x,n,23,n,n,n,n,
Cc1ccsc1C(=O)C1CCCN(Cc2cccn2-c2ccccn2)C1 (configuration not stated),n,x,n,29,n,n,21,24,
SMILES,S1P4 antagonist,NPY Y2 blocker,NPY-Y1 PAM-ag,NPY-Y1 antag,NPY2 pot ag,S1P4 agonist,NPY1 antag conf,NPY2 antag ctr,others
Fc1ccccc1CNC1CN2CCC1CC2 (configuration not stated),n,x,n,n,n,n,x,x,
O=C(c1ccco1)c1cn(Cc2ccccc2Cl)c2ccccc12,n,24,n,n,n,n,x,x,NPY1 antag ctr=n;NPY-Y2 ant conf=n
CCC(=NCCC(c1ccccc1)c1ccccc1)c1c(O)[nH]c(=O)[nH]c1=O,n,35,n,n,n,n,x,x,NPY1 antag ctr=40;NPY-Y2 ant conf=67
Cc1cc(NCCN)nc2ccccc12,n,n,n,21,n,n,n,n,
c1nc2nc3c(c(N4CCNCC4)n2n1)CCCC3,n,x,n,x,n,n,x,x,
O=c1[nH]c(=O)n(-c2cccc3ccccc23)c(O)c1/C=N/N1CCCCC1c1cccnc1 (configuration not stated),n,n,n,25,n,n,n,n,
COc1cccc(C(=O)C2CCCN(Cc3ccc4nonc4c3)C2)c1 (configuration not stated),n,x,n,29,n,n,n,n,
